Inhibition in vivo, ED50 and IC50 data for 23 compounds are collected here from ChEMBL document CHEMBL1124662, “Antiinflammatory activity of a series of substituted 2,3-dihydro-6-hydroxypyrimido[2,1-f]purine-4,8(1H,9H)-diones” (J Med Chem, 1989).

Assay [1] relates to Rattus norvegicus. Put plainly: Prophylactic antiinflammatory activity against adjuvant arthritic rat at dose of 25 mg/kg in noninjected 2 degree paw. The format is functional. Summed up: (§1)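 Heat-killed Mycobacterium tuberculosis ground and homogenized in paraffin oil (6 mg/mL); 0.1 mL injected into left hind paw. Drug dosed 1 h before challenge, then daily for 21 consecutive days; controls received methylcellulose. Both hind paw volumes measured by plethysmograph immediately and on day 21; % inhibition of Δ paw volume.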

Assay [2] relates to Rattus norvegicus. The experiment in a line: Prophylactic antiinflammatory activity against adjuvant arthritic rat at dose of 25 mg/kg in noninjected 1 degree paw. In kind it is functional. Summed up: as §1
For assay [3], the system named is Rattus norvegicus. The experiment in a line: Antiinflammatory activity against reverse passive Arthus reaction-synovitis in rat at dose of 50 mg/kg per orally. In kind it is functional. Particulars: po. In outline: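 Lewis rats dosed orally with drug or placebo 1 h before iv bovine serum albumin in saline, then 0.54 mg rabbit anti-BSA antibody intraarticular in one knee, saline in the other, under light anesthesia. Second oral dose at 3 h; the dose used is the total given before and after induction.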

Assay [4] relates to Rattus norvegicus. The experiment in a line: Prophylactic antiinflammatory activity against adjuvant arthritic rat at dose of 50 mg/kg in noninjected 2 degree paw. The format is functional. Summed up: as §1
The test system of assay [5] is Rattus norvegicus. Put plainly: Prophylactic antiinflammatory activity against adjuvant arthritic rat at dose of 50 mg/kg in noninjected 1 degree paw. In kind it is functional. In outline:
as §1

In assay [6] the test system is Rattus norvegicus. Put plainly: Prophylactic anti-inflammatory activity in adjuvant arthritic rat at 12.5 mg/kg in noninjected 1 degree paw. In kind it is functional. Summed up: as §1
For assay [7], the system named is Rattus norvegicus. The experiment in a line: Prophylactic anti-inflammatory activity in adjuvant arthritic rat at 12.5 mg/kg in noninjected 2 degree paw. The format is functional. In outline: as §1
The subject of assay [8] is Rattus norvegicus. The experiment in a line: Prophylactic anti-inflammatory activity in adjuvant arthritic rat at 6.25 mg/kg in noninjected 2 degree paw. In kind it is functional. Summed up: as §1
Assay [9] relates to Rattus norvegicus. The experiment in a line: Prophylactic anti-inflammatory activity in adjuvant arthritic rat at 6.25 mg/kg in noninjected 1 degree paw. The format is functional. In outline: as §1
A short description of assay [10]: Therapeutic oral administration in adjuvant arthritic rat model at 25 mg/kg in noninjected 2 degree paw. In kind it is ADME, organism-based. More on the design: dose 25 mg/kg, route oral. Summed up: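 Adjuvant arthritis (heat-killed M. tuberculosis in paraffin oil, 6 mg/mL, 0.1 mL into left hind paw) left to develop 7 days before first oral dose; treatment continued 35 days. Controls given methylcellulose; hind paw volumes measured by plethysmograph as Δ paw volume; % inhibition.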

Assay [11] has as its system Rattus norvegicus. The experiment in a line: Prophylactic oral administration in adjuvant arthritic rat model at 25 mg/kg in noninjected 2 degree paw. In kind it is functional. In outline: as §1
The test system of assay [12] is Rattus norvegicus. The experiment in a line: Prophylactic anti-inflammatory activity in adjuvant arthritic rat at 25 mg/kg in noninjected 1 degree paw. In kind it is functional. In outline: as §1
The subject of assay [13] is Rattus norvegicus. Put plainly: Prophylactic anti-inflammatory activity in adjuvant arthritic rat at 25 mg/kg in noninjected 2 degree paw. In kind it is functional. In outline: as §1
Assay [14] relates to Rattus norvegicus. Put plainly: Prophylactic anti-inflammatory activity in adjuvant arthritic rat at 50 mg/kg in noninjected 1 degree paw. In kind it is functional. Summed up: as §1
Assay [15] has as its system Rattus norvegicus. The experiment in a line: Prophylactic anti-inflammatory activity adjuvant arthritic rat at 50 mg/kg in noninjected 2 degree paw. The format is functional. Summed up: as §1
In assay [16] the test system is Rattus norvegicus. The experiment in a line: Prophylactic anti-inflammatory activity in adjuvant arthritic rat at 45 mg/kg in noninjected 2 degree paw. The format is functional. In outline:
as §1

The test system of assay [17] is Rattus norvegicus. Put plainly: Prophylactic anti-inflammatory activity in adjuvant arthritic rat at 45 mg/kg in noninjected 1 degree paw. The format is functional. Summed up: as §1
The nature of assay [18]: Inhibition of guinea pig Phosphodiesterase. The arrangement: species or system Cavia porcellus.

Molecules are shown by their SMILES.

As to `CCCc1c(O)n(Cc2ccc(F)cc2)c2nc3c(n2c1=O)C(=O)N(C)CN3C`, the inhibition in vivo (commonly the drop in the measured response relative to a control, in per cent) at 25 mg/kg turned out to be 56% in the assay with Rattus norvegicus [1] and 0% in the assay on Rattus norvegicus [2]. In addition, the inhibition in vivo at 50 mg/kg in the assay on Rattus norvegicus [3] turned out to be 0%.

With `CN1CN(C)c2nc3n(Cc4ccccc4)c(O)c(Sc4ccccc4)c(=O)n3c2C1=O`, the values for the inhibition in vivo at 50 mg/kg with Rattus norvegicus [4] and with Rattus norvegicus [5] were 23% and 15%, respectively.

As for `Cc1c(O)n(Cc2ccccc2)c2nc3c(n2c1=O)C(=O)N(C)CN3C`, the results for the inhibition in vivo at 50 mg/kg in the assay with Rattus norvegicus [4], in the assay with Rattus norvegicus [5] and in the assay on Rattus norvegicus [3] were 69%, 46% and 0%, respectively. In addition, the inhibition in vivo at 12.5 mg/kg in the assay on Rattus norvegicus [6] turned out to be 0%; with Rattus norvegicus [7], 36%. The inhibition in vivo at 25 mg/kg with Rattus norvegicus [1] is 22%; in the assay with Rattus norvegicus [2], 0%.

As for `C/C=C/Cc1c(O)n(Cc2ccccc2)c2nc3c(n2c1=O)C(=O)N(C)CN3C`, the inhibition in vivo at 50 mg/kg in the assay with Rattus norvegicus [4] is 71%; in the assay with Rattus norvegicus [5], 44%; with Rattus norvegicus [3], 0%. Further, the inhibition in vivo at 12.5 mg/kg with Rattus norvegicus [6] was 20%. In addition, the figures for the inhibition in vivo at 25 mg/kg with Rattus norvegicus [1] and in the assay on Rattus norvegicus [2] were 40% and 24%, respectively.

For `C/C(=C/Cc1c(O)n(Cc2ccccc2)c2nc3c(n2c1=O)C(=O)N(C)CN3C)C(F)(F)F`, the values for the inhibition in vivo at 6.25 mg/kg with Rattus norvegicus [8] and with Rattus norvegicus [9] were 60% and 33%, respectively. For the same compound, the ED50 (as a rule, the dose that gives a 50% effect, or the effect in half of the subjects) stood at 4 mg/kg in assay [10] and 8.8 mg/kg with Rattus norvegicus [11]. Also, the values for the inhibition in vivo at 12.5 mg/kg with Rattus norvegicus [6] and in the assay on Rattus norvegicus [7] were 47% and 64%, respectively. Besides, the inhibition in vivo at 25 mg/kg came out at 74% in the assay with Rattus norvegicus [1] and 45% in the assay on Rattus norvegicus [2]. In addition, the inhibition in vivo at 50 mg/kg in the assay with Rattus norvegicus [3] was 25%.

On to `CCCc1c(O)n(Cc2ccccc2)c2nc3c(n2c1=O)C(=O)N(C)CN3C`, for which the inhibition in vivo at 50 mg/kg in the assay on Rattus norvegicus [4] is 70%; in the assay with Rattus norvegicus [5], 38%; in the assay with Rattus norvegicus [3], 45%. Also, the inhibition in vivo at 12.5 mg/kg with Rattus norvegicus [6] worked out at 16%; in the assay on Rattus norvegicus [7], 38%. For the same compound, the inhibition in vivo at 25 mg/kg was 65% with Rattus norvegicus [1] and 24% in the assay on Rattus norvegicus [2].

For the compound `CC(C)=CCc1c(O)n(Cc2ccc(F)cc2)c2nc3c(n2c1=O)C(=O)N(C)CN3C`, the ED50 in assay [10] was found to be 7.6 mg/kg. Besides, the inhibition in vivo at 25 mg/kg in the assay with Rattus norvegicus [12] came out at 24%; in the assay on Rattus norvegicus [1] it was 49%. The inhibition in vivo at 50 mg/kg in the assay on Rattus norvegicus [3] turned out to be 18%.

Regarding `CN1CN(C)c2nc3n(Cc4ccccc4)c(O)c(CCO)c(=O)n3c2C1=O`, the inhibition in vivo at 50 mg/kg with Rattus norvegicus [3] worked out at 8%.

For the compound `CCCc1c(O)n(Cc2cccs2)c2nc3c(n2c1=O)C(=O)N(C)CN3C`, the inhibition in vivo at 12.5 mg/kg in the assay with Rattus norvegicus [6] is 20%; in the assay with Rattus norvegicus [7], 13%. Also, the inhibition in vivo at 25 mg/kg in the assay on Rattus norvegicus [1] was determined as 51%; with Rattus norvegicus [2], 20%.

Consider `CSc1c(O)n(Cc2ccccc2)c2nc3c(n2c1=O)C(=O)N(C)CN3C`, for which the inhibition in vivo at 50 mg/kg in the assay with Rattus norvegicus [4] was found to be 61%; in the assay with Rattus norvegicus [5], 33%; in the assay with Rattus norvegicus [3] it was 10%.

As to `CN(C)/C=c1\c(=O)n(Cc2ccccc2)c2nc3c(n2c1=O)C(=O)N(C)CN3C`, the inhibition in vivo at 50 mg/kg in the assay on Rattus norvegicus [3] came out at 27%.

Consider `CN1CN(C)c2nc3n(Cc4ccccc4)c(O)c(Cc4ccccc4)c(=O)n3c2C1=O`, for which the inhibition in vivo at 50 mg/kg in the assay with Rattus norvegicus [4] was determined as 63%; in the assay on Rattus norvegicus [5], 46%; in the assay on Rattus norvegicus [3] it was 5%. The inhibition in vivo at 25 mg/kg worked out at 49% in the assay on Rattus norvegicus [1] and 34% in the assay with Rattus norvegicus [2].

Turning to `C#CCc1c(O)n(Cc2ccccc2)c2nc3c(n2c1=O)C(=O)N(C)CN3C`, the inhibition in vivo at 50 mg/kg worked out at 13% in the assay on Rattus norvegicus [4], 36% with Rattus norvegicus [5] and 6% with Rattus norvegicus [3]. The inhibition in vivo at 25 mg/kg was found to be 21% in the assay with Rattus norvegicus [1] and 35% with Rattus norvegicus [2].

For `CN1CN(C)c2nc3n(Cc4ccc(F)cc4)c(O)cc(=O)n3c2C1=O`, the values for the inhibition in vivo at 25 mg/kg in the assay with Rattus norvegicus [13] and in the assay on Rattus norvegicus [12] were 24% and 36%, respectively. The inhibition in vivo at 12.5 mg/kg with Rattus norvegicus [6] was 22%; in the assay with Rattus norvegicus [7] it was 21%. The inhibition in vivo at 50 mg/kg with Rattus norvegicus [14] was determined as 37%; in the assay on Rattus norvegicus [3], 9%; with Rattus norvegicus [15], 46%.

Consider `CN1CN(C)c2nc3n(Cc4ccccc4)c(O)c(C4C=CCCC4)c(=O)n3c2C1=O` (configuration not stated), for which the inhibition in vivo at 50 mg/kg in the assay with Rattus norvegicus [4] is 13%; in the assay with Rattus norvegicus [5], 13%; in the assay with Rattus norvegicus [3], 16%. For the same compound, the inhibition in vivo at 12.5 mg/kg stood at 9% with Rattus norvegicus [6] and 6% in the assay on Rattus norvegicus [7]. Besides, the figures for the inhibition in vivo at 25 mg/kg in the assay on Rattus norvegicus [1] and in the assay with Rattus norvegicus [2] were 15% and 12%, respectively.

Regarding `CC(C)=CCSc1cc(=O)n2c3c(nc2n1Cc1ccccc1)N(C)CN(C)C3=O`, the inhibition in vivo at 25 mg/kg was 8% in the assay with Rattus norvegicus [1] and -16% with Rattus norvegicus [2].

Take `CN1CN(C)c2nc3n(Cc4ccccc4)c(O)c(C(=O)Nc4ccccc4)c(=O)n3c2C1=O`: the inhibition in vivo at 50 mg/kg in the assay with Rattus norvegicus [4] was 23%; with Rattus norvegicus [5] it was -21%.

Regarding `CN1CN(C)c2nc3n(Cc4ccccc4)c(=O)/c(=C\O)c(=O)n3c2C1=O`, the inhibition in vivo at 50 mg/kg in the assay with Rattus norvegicus [4] amounted to 32%; in the assay on Rattus norvegicus [5], 6%; in the assay with Rattus norvegicus [3], 34%.

As for `C=CCc1c(O)n(Cc2ccc(F)cc2)c2nc3c(n2c1=O)C(=O)N(C)CN3C`, the inhibition in vivo at 50 mg/kg in the assay with Rattus norvegicus [4] turned out to be 49%; in the assay with Rattus norvegicus [5] it was 10%; in the assay with Rattus norvegicus [3], 40%.

In the case of `CCOC(=O)Cc1c(O)n(Cc2ccccc2)c2nc3c(n2c1=O)C(=O)N(C)CN3C`, the inhibition in vivo at 25 mg/kg is 20% in the assay on Rattus norvegicus [1] and 18% with Rattus norvegicus [2]. Besides, the inhibition in vivo at 50 mg/kg with Rattus norvegicus [3] amounted to 14%.

In the case of `COc1ccc(Cn2c(O)c(CC=C(C)C)c(=O)n3c4c(nc23)N(C)CN(C)C4=O)cc1`, the inhibition in vivo at 12.5 mg/kg is 40% in the assay with Rattus norvegicus [6] and 63% with Rattus norvegicus [7]. For the same compound, the inhibition in vivo at 25 mg/kg in the assay with Rattus norvegicus [1] was determined as 69%; in the assay with Rattus norvegicus [2], 45%. In the assay with Rattus norvegicus [11], the ED50 worked out at 14 mg/kg.

As to `CC(C)CCc1c(O)n(Cc2ccccc2)c2nc3c(n2c1=O)C(=O)N(C)CN3C`, the inhibition in vivo at 45 mg/kg came to 51% in the assay on Rattus norvegicus [16] and 23% with Rattus norvegicus [17].

As to `Cn1c(=O)c2[nH]cnc2n(C)c1=O` [AMINOPHYLLINE], the IC50 – broadly, the concentration at which inhibition is half-maximal – in assay [18] came to 30 µM. This counts as double-digit micromolar.
